Reference: the RNAGym collection of RNA variant scans (doi:10.1126/science.aae0568)
Fewer inactive variants are shown than the library holds.

B1: tRNA (parent)
chain: GUUCCGUUGGCGUAAUGGUAACGCGUCUCCCUCCUAAGGAGAAGACUGCGGGUUCGAGUCCCGUACGGAACG

Variants of: B1
Assay: yeast fitness relative to wild type (ratio to wild type); higher = fitter; tRNA-Arg(CCU), competitive growth, 37 C, YPD
Summary of the method: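 The tRNA-Arg(CCU) gene variants were made by chemical synthesis with a 3% per-site mutation rate at 69 sites and inserted at the native genomic locus of Saccharomyces cerevisiae. After pooling, the strains were competed in YPD at 37°C for 24 hours in six parallel replicates. Gene amplicons from the start population and each end population were read by 100-nucleotide paired-end sequencing, and Darwinian fitness relative to wild type was taken from genotype frequency changes. Genotypes needed ≥ 100 starting reads, and estimates < 0.5 were set to 0.5.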

| Variant | yeast fitness |
| --- | --- |
| GCUCCGUUGGCGUAAUGGUAACGCGUUUCCUGCCUAAGGAGAAGACUGCGGGUUAGAGUCCCAUACGGAACG | 0.645 |
| GCUCCGUUGGCGUAAUGGUAACGCGUCUCGCUCCUAAGGAGAAGACUGCGGGUUCGAGUCUCGUACGAAACG | ≤ 0.5 |
| GCUCCGUUGGCGUAAUGGUAAGGCGUCUCCCUCCUAAGGAGAAGACUGCGGGUUCGAGUCCCGUACGGAACG | 0.878 |
| GCUCCGUUGGCGUAAUGGUAAUGCGUCUCCCUCCUAAGGAGAAGACUGCGGGUUCGAGUCCCGUACGGAACG | 0.842 |
| GCUUCGUUGGCGUAAUGGUAACGCGUCUCCCUCAUAAGGAGAAGACUGCGGGUUCGAAUCCCGUACGGAACG | ≤ 0.5 |
| GCUCCGUUGGCGUAAUGGUAACGAGACUCCCUCCUAAGGAGAAGACCGCGGGUUCGAGUCUCGUACGGAACG | 0.628 |
| GCUUCGUUGGCGUAAUGGUAACGCGUCUCACUCCUAAGGAGAAGACUGCGGGUUCGAGUCCCGUACGGAACG | 0.716 |
| GCUCCGUUGGCGUGAUGGUAACGCGUCUCCCUCCUCAGGAGAAGACAGCGGGUUCGAGUCACGUACGGAACG | ≤ 0.5 |
| GCUCCGUUGGCGUAAUGGUAACGCGUCUCCCUCCUAAGGAGAAGACUGCGGGUUCGAGUCCCGUACGGACCG | 0.972 |
| GCUCGGUUGGCGUGAUGGUAACGCGUCUCCCUCCUAAGGAGAAGACUGCGGGUUCGAGUCCCGUACGGAACG | 0.559 |
| GCUCCGUUGGCGUAAUGGUGACGCGUCUCCCUCCUAAGGAGUAGACUGCGGGUUCGAGUCCCGUACGGAACG | 0.642 |
| GCUCCGUUGGAGUAAUGGUAAGGCGUCUCCCUCCUAAGGAGAAGACUGCGGGUUCGAGUCCCGUACGGAACG | 0.602 |
| GCUCCGUUGGCGUAGUGGUAACGCGUCUCCCUCCUAACGAGAAGACUGCGGGUUCGAGUCCCGAACGACACG | ≤ 0.5 |
| GCUCCGUUGGCGUAAUGGUAACGCGUCUCGCUCCUAAGGAGAAGACUGAGGGUUCGAGUCCCGUACGGAACG | ≤ 0.5 |
| GCUCCGUUGGCGUAAUGGUGACGCGUCUCCCUCCUAAGGAGAAGACAGCGGGAUCGAGUCCUGUAUGGAACG | ≤ 0.5 |
| GAUCCGUUGGCGUAAUGGUAACGCGUCUCCCUCCUAAGGAGAAGACGGAGGGUUCGAGUUCCGUCCGGAACG | ≤ 0.5 |
| GCUCCGUUGGCGUAAUGGUAACGCGUCUCCCUCCUAUGGCGAAGACUGCGGGUUCGAGUCCCGUACGGAACG | 0.633 |
| GCUCCGUUGGCGUAAUGGUAAGGCGUCUCCUUCCUUAGGAGAAGACUGUGGGUUCGAGUCCCGUACGGAACG | 0.649 |
| GCUCCGUUGGCGUAAUGGUAACGCGUCUUCCUCCUAAGGAGAAGAGUGCGACUUCGAGUCCCGUACGGAACG | 0.557 |

| Variant | yeast fitness |
| --- | --- |
| GCUCCGUUGGCGUAAUGGUAACGCGUCUCUAUCCUAAGGUGAAGACUGAGGGUUCGAGUCCCGUACGGAACG | ≤ 0.5 |
| GCUCUGUUGGGGUAAUGGUAACGCGUCUCCCUCUUGAGGAGAAGACUGCGGGUUGGUGUCCCGUACAGAACG | ≤ 0.5 |
| GCUCCGUUGGCGUAAUGGUAACGCGUCUCCCUCCUAAGGGGAAGACUGCGGGUUCGAGUCCCGUACGGAACG | 0.984 |
| GCUCCGUUGGCGUAAUGGUAACGGGUCUUCCUCCUAAGGAGAAGACUGCGGGUUCGAGUCCCGUACGGCACG | ≤ 0.5 |
| GCUCCGUUGGCGUAAUGGUAACGCGUGUCCCUCCUAAGGAGAAGACUGCGAGUUCGAGUCCCGUACGGAACG | ≤ 0.5 |
| GCUCCGUUGGCGUAAUGGUAACGCGUCUCCCUCCUAAGGAGACGACUGCGGGUUCGAGUCCCGUACGGAACG | 0.874 |
| GCUGCGUUGGCGUAAUGGUAAUGCGUCUCACUCCUAAGGAGAAGACUGCGGGUUCGAGUCCCGUUCGGAACG | ≤ 0.5 |
| GAUCCGUUGGCGUAAUGGUAACGCGUCUCCCUCCCAACGAGAAGACGGCGGGUUCGAGUCCCGUACGGAACG | ≤ 0.5 |
| GCUACGUUGGCGUAAUGGUAACGCGUCCCCCUCCUAAGGAGAAGACUGCGGGCUCGAGUCCCGUACGGAACG | ≤ 0.5 |
| GAUCCGUUGGCGUAAUGGUAACGCGUCUCCCUCCUAAGGAGAAGACGGCGGGUUCGAGUCCCGUACGGAACG | 0.583 |
| GCUCGGUUGGCGUAAUGGUAACGCGUCUCCCUGCUAAGGAGAAGACUGCGGGUUCGAGUACCGUACCGAACG | ≤ 0.5 |
| GCUUCGUUGGCGUAAUGGUACCGCGUCCCCACCCUAAGGAGAAGACUGCGGGUUCGAGUCCCGUACGGAACG | ≤ 0.5 |
| GCUCCGUUGGCGUAAUGGUAACGCGUCUCUUUCCUAAGGAGAAGACUGCGGGUUCGAGUCCCGUACGGAACG | 0.698 |
| GCUCCGUUGGCGUAAUGGUAGCGCGUCUCCCUCCUAAGGAGAAGACUGCGGGUUCGAGUCCCGUACGGAACG | 0.975 |
| GCUCCGUUGGCGUAAUGGUACCGCGUCUCCCUCCUAAGGAGAAGACUGCGGGUUCGAGUCCCGUACGGAACG | 0.775 |
| GCUCGGUUGGCGUAAUGGUAACGCGUCUCCCUCCUAAGGAGAAGACUGCGGGUUCGAGUCCCGUACGGAACG | 0.738 |
| GCUCUGUUGGCGUAAUGGUAACGCGUCUCCCUCCUAAGGAGAAGACUGCGGGUUCGAGUCCCGUACGGAACG | 0.98 |
| GCUCAGUUGGAGUAAUGGUAACGCGUCUCCCUCCUAAGGGGAAGACUGCGGGUUCGAGUCCCGUACGGAACG | ≤ 0.5 |
| GCUUCGUUGCCGUAAUGGUAACGCGUCUCCCUCCUAAGGAGAAGACUGCGGGUUCGCGUCCCGUACGGAACG | ≤ 0.5 |
